{"source": "ChEMBL document CHEMBL1154414", "about": "“In vitro and in vivo activities of T-705 against arenavirus and bunyavirus infections” (Antimicrob Agents Chemother, 2007)", "key": {"Punta Toro virus [1]": {"tested_on": "Punta Toro virus", "experiment": "Antiviral activity against 500 PFU Punta Toro virus Adames infected C57BL/6 mouse assessed as mean serum ALT levels at 75 mg/kg, po twice daily administered 4 hrs before viral challenge measured on day 4 of viral infection", "format": "functional", "outline": "(§1)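 C57BL/6 mice received subcutaneous PTV, then oral gavage twice daily for 5–7 days. T-705 was given in 0.4% CMC and ribavirin in saline. Five mice per group (10 placebo) were killed on day 3 or 4, and serum was collected. ALT activity was measured by kinetic assay. Three sham-infected mice set baselines.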"}, "Pichinde virus [2]": {"tested_on": "Pichinde virus", "experiment": "Antiviral activity against Pichinde virus An 4763 infected Syrian golden hamster assessed as inhibition of liver damage at 50 mg/kg, po twice daily for 7 days administered 72 hrs post viral-challenge measured on day 7 of viral infection", "format": "functional, organism-based", "parameters": "dose 50 mg/kg"}, "Punta Toro virus [3]": {"tested_on": "Punta Toro virus", "experiment": "Antiviral activity against Punta Toro virus Adames infected Syrian golden hamster assessed as animals with detectable virus level in serum at 15 mg/kg, po twice daily administered 4 hrs before viral challenge measured on day 4 of viral infection", "format": "functional"}, "Punta Toro virus [4]": {"tested_on": "Punta Toro virus", "experiment": "Antiviral activity against Punta Toro virus Adames assessed as reduction of 1 log10 unit viral titer yields after 3 to 5 days", "format": "functional"}, "Punta Toro virus [5]": {"tested_on": "Punta Toro virus", "experiment": "Antiviral activity against 500 PFU Punta Toro virus Adames infected C57BL/6 mouse assessed as survival at 100 mg/kg, po twice daily for 5 days administered 4 hrs before viral challenge", "format": "functional, organism-based", "parameters": "dose 100 mg/kg", "outline": "(§2)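 PTV was inoculated subcutaneously into mice in groups of 15 (25–30 placebo). Dosing was by oral gavage twice daily for 5–7 days, with T-705 suspended in 0.4% CMC and ribavirin in saline. Remaining animals were observed 21–28 days for survival and day of death. Test doses had first been checked for tolerance in uninfected animals.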"}, "Punta Toro virus [6]": {"tested_on": "Punta Toro virus", "experiment": "Antiviral activity against Punta Toro virus Adames infected Syrian golden hamster assessed as mean viral titer per 0.1 g of liver at 60 mg/kg, po twice daily administered 4 hrs before viral challenge measured on day 4 of viral infection", "format": "functional"}, "Pichinde virus [7]": {"tested_on": "Pichinde virus", "experiment": "Antiviral activity against Pichinde virus An 4763 infected Syrian golden hamster assessed as animals with detectable virus level in serum at 15 mg/kg, po twice daily for 7 days administered 4 hrs before viral-challenge measured on day 7 of viral infection", "format": "functional", "outline": "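Hamsters (groups of 15, placebo 25-30) were dosed orally by gavage twice daily (drug suspended in 0.4% CMC) after bilateral intraperitoneal challenge with 65 PFU. Five per group were killed on day 7. Liver homogenate or serum was serially diluted onto triplicate B-SC-1 wells, CPE was read at 6-8 days, and the 50% endpoint was taken. Range was 2.8-9.5 log10 CCID50/0.1 g or 0.1 ml, with undetectable assigned <2.8.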"}, "Punta Toro virus [8]": {"tested_on": "Punta Toro virus", "experiment": "Antiviral activity against 500 PFU Punta Toro virus Adames infected C57BL/6 mouse assessed as mean serum ALT levels at 25 mg/kg, po twice daily administered 4 hrs before viral challenge measured on day 4 of viral infection", "format": "functional", "outline": "as §1"}, "Punta Toro virus [9]": {"tested_on": "Punta Toro virus", "experiment": "Antiviral activity against 500 PFU Punta Toro virus Adames infected C57BL/6 mouse assessed as protection against viral infection at 10 mg/kg, po twice daily for 5 to 7 days twice daily administered 4 hrs before viral challenge", "format": "functional", "outline": "as §2"}, "Punta Toro virus [10]": {"tested_on": "Punta Toro virus", "experiment": "Antiviral activity against 500 PFU Punta Toro virus Adames infected C57BL/6 mouse assessed as mean viral titer per 0.1 g of liver at 200 mg/kg, po twice daily administered 4 hrs before viral challenge measured on day 4 of viral infection", "format": "functional", "outline": "(§3)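 Mice were infected subcutaneously with PTV and dosed by oral gavage twice daily; 5 per group (10 placebo) were killed on day 3 or 4. Liver homogenate or serum was serially diluted onto triplicate LLC-MK2 monolayers, and CPE was read 6–8 days later. 50% endpoints gave log10 CCID50 per 0.1 g liver or 0.1 ml serum. Detection range was 2.8–9.5; undetectable samples were assigned <2.8.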"}, "Punta Toro virus [11]": {"tested_on": "Punta Toro virus", "experiment": "Antiviral activity against 500 PFU Punta Toro virus Adames infected C57BL/6 mouse assessed as animals with detectable virus level in serum at 10 mg/kg, po twice daily administered 24 hrs post viral challenge measured on day 3 of viral infection", "format": "functional", "outline": "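T-705 was suspended in 0.4% carboxymethylcellulose and given by oral gavage twice daily. Mice were infected subcutaneously with PTV. Five mice per group (10 placebo) were sacrificed on day 3 or 4. Liver homogenate or serum was serially diluted onto triplicate LLC-MK2 monolayers, and CPE was read at 6–8 days. The detection limit was 2.8 log10 CCID50 per 0.1 g liver or 0.1 ml serum.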"}, "Punta Toro virus [12]": {"tested_on": "Punta Toro virus", "experiment": "Antiviral activity against Punta Toro virus Adames infected Syrian golden hamster assessed as inhibition of liver damage at 60 mg/kg, po twice daily administered 4 hrs before viral challenge measured on day 4 of viral infection", "format": "functional, organism-based", "parameters": "dose 60 mg/kg"}, "Pichinde virus [13]": {"tested_on": "Pichinde virus", "experiment": "Antiviral activity against Pichinde virus An 4763 infected Syrian golden hamster assessed as mean viral titer per 0.1 g of liver at 30 mg/kg, po twice daily for 7 days administered 4 hrs before viral-challenge measured on day 7 of viral infection", "format": "functional"}, "Pichinde virus [14]": {"tested_on": "Pichinde virus", "experiment": "Antiviral activity against Pichinde virus An 4763 infected Syrian golden hamster assessed as animals with detectable virus level in serum at 30 mg/kg, po twice daily for 7 days administered 4 hrs before viral-challenge measured on day 7 of viral infection", "format": "functional"}, "Enterovirus": {"tested_on": "Enterovirus", "experiment": "Antiviral activity against Rhinovirus", "format": "functional, organism-based"}, "Rift Valley fever virus": {"tested_on": "Rift Valley fever virus", "experiment": "Antiviral activity against Rift Valley fever virus MP-12 assessed as reduction of 1 log10 unit viral titer yields after 3 to 5 days", "format": "functional"}, "Punta Toro virus [15]": {"tested_on": "Punta Toro virus", "experiment": "Antiviral activity against Punta Toro virus Adames infected Syrian golden hamster assessed as animals with detectable virus level in liver at 60 mg/kg, po twice daily administered 4 hrs before viral challenge measured on day 4 of viral infection", "format": "functional"}, "Punta Toro virus [16]": {"tested_on": "Punta Toro virus", "experiment": "Antiviral activity against Punta Toro virus Adames infected Syrian golden hamster assessed as animals with detectable virus level in serum at 60 mg/kg, po twice daily administered 4 hrs before viral challenge measured on day 4 of viral infection", "format": "functional"}, "La Crosse virus": {"tested_on": "La Crosse virus", "experiment": "Antiviral activity against La Crosse virus assessed as reduction of 1 log10 unit viral titer yields after 3 to 5 days", "format": "functional"}, "Punta Toro virus [17]": {"tested_on": "Punta Toro virus", "experiment": "Antiviral activity against 500 PFU Punta Toro virus Adames infected C57BL/6 mouse assessed as survival at 75 mg/kg, po twice daily for 5 days administered 4 hrs before viral challenge", "format": "functional, organism-based", "parameters": "dose 75 mg/kg", "outline": "as §2"}, "Pichinde virus [18]": {"tested_on": "Pichinde virus", "experiment": "Antiviral activity against Pichinde virus An 4763 infected Syrian golden hamster assessed as mean serum ALT levels at 15 mg/kg, po twice daily for 7 days administered 4 hrs before viral-challenge measured on day 7 of viral infection", "format": "functional"}, "Punta Toro virus [19]": {"tested_on": "Punta Toro virus", "experiment": "Antiviral activity against 500 PFU Punta Toro virus Adames infected C57BL/6 mouse assessed as mean viral titer per 0.1 mL of serum at 25 mg/kg, po twice daily administered 4 hrs before viral challenge measured on day 4 of viral infection", "format": "functional", "outline": "as §3"}, "Pichinde virus [20]": {"tested_on": "Pichinde virus", "experiment": "Antiviral activity against Pichinde virus An 4763 infected Syrian golden hamster assessed as mean viral titer per 0.1 mL of serum at 60 mg/kg, po twice daily for 7 days administered 4 hrs before viral-challenge measured on day 7 of viral infection", "format": "functional"}, "Punta Toro virus [21]": {"tested_on": "Punta Toro virus", "experiment": "Antiviral activity against 500 PFU Punta Toro virus Adames infected C57BL/6 mouse assessed as mean viral titer per 0.1 g of liver at 100 mg/kg, po administered 4 hrs before viral challenge measured on day 4 of viral infection", "format": "functional", "outline": "as §3"}}, "note": "Active and inactive are the calls of the source. The calls are words filed in the database; no cut-off is given here."}
{"smiles": "NC(=O)c1ncn([C@@H]2O[C@H](CO)[C@@H](O)[C@H]2O)n1", "note": "[RIBAVIRIN]", "values": [{"measurement": "Activity", "setting": "Punta Toro virus [1]", "result": 38, "unit": "IU/L"}, {"measurement": "Activity", "setting": "Pichinde virus [2]", "result": "Active"}]}
{"smiles": "NC(=O)c1nc(F)cnc1O", "note": "[FAVIPIRAVIR]", "values": [{"measurement": "Activity", "setting": "Punta Toro virus [3]", "result": 100, "unit": "%"}, {"measurement": "EC90", "setting": "Punta Toro virus [4]", "result": 20, "unit": "µM"}, {"measurement": "Activity", "setting": "Punta Toro virus [5]", "result": "Active"}, {"measurement": "log10CCID50", "setting": "Punta Toro virus [6]", "result": "<3.4"}, {"measurement": "Activity", "setting": "Pichinde virus [7]", "result": 80, "unit": "%"}, {"measurement": "Activity", "setting": "Punta Toro virus [8]", "result": 69, "unit": "IU/L"}, {"measurement": "Activity", "setting": "Punta Toro virus [9]", "result": 90, "unit": "%"}, {"measurement": "log10CCID50", "setting": "Punta Toro virus [10]", "result": "<2.8"}, {"measurement": "Activity", "setting": "Punta Toro virus [11]", "result": 100, "unit": "%"}, {"measurement": "Activity", "setting": "Punta Toro virus [12]", "result": "Active"}, {"measurement": "log10CCID50", "setting": "Pichinde virus [13]", "result": 6.4}, {"measurement": "Activity", "setting": "Pichinde virus [14]", "result": 80, "unit": "%"}, {"measurement": "EC50", "setting": "Enterovirus", "result": 146, "unit": "µM"}, {"measurement": "EC90", "setting": "Rift Valley fever virus", "result": 6, "unit": "µM"}, {"measurement": "Activity", "setting": "Punta Toro virus [15]", "result": 20, "unit": "%"}, {"measurement": "Activity", "setting": "Punta Toro virus [16]", "result": 20, "unit": "%"}, {"measurement": "EC90", "setting": "La Crosse virus", "result": 7, "unit": "µM"}, {"measurement": "Activity", "setting": "Punta Toro virus [17]", "result": "Active"}, {"measurement": "Activity", "setting": "Pichinde virus [18]", "result": 1220, "unit": "IU/L"}, {"measurement": "log10CCID50", "setting": "Punta Toro virus [19]", "result": "<3.3"}, {"measurement": "log10CCID50", "setting": "Pichinde virus [20]", "result": "<2.8"}, {"measurement": "log10CCID50", "setting": "Punta Toro virus [21]", "result": "<2.8"}]}
